Test results taken from publication PMC3277286 (Journal of Medicinal Chemistry, 2012).

Assays:
human ΔF508-CFTR [1] = target: T1, human ΔF508-CFTR (Homo sapiens, UniProt P13569, DEL508-508); type: cell-based; settings: summary in text of corrector and potentiator assays in ΔF508-CFTR FRT cells
Summary of the method: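 FRT cells coexpressing human ΔF508-CFTR and YFP-H148Q/I152L were grown 18–24 h at 37 °C, then rescued 18–24 h at 27 °C. After a PBS wash, they got 20 μM forskolin with test compound (0–50 μM final, eight concentrations) for 10 min. I⁻ influx was recorded over 2 s baseline plus 12 s after iodide addition, rate by exponential regression. Controls were DMSO and genistein. Runs were in triplicate; EC50/Vmax came from a 4-parameter logistic fit.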

human ΔF508-CFTR [2] = target: T1, human ΔF508-CFTR; assay: ΔF508-CFTR corrector activity, fluorescence plate-reader iodide influx assay; type: cell-based; settings: summary in text of corrector and potentiator assays in ΔF508-CFTR FRT cells
Summary of the method: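 FRT cells stably coexpressing human ΔF508-CFTR and YFP-H148Q/I152L were grown 24 h at 37 °C, then given test compound for 16–20 h at eight concentrations (maximum 25 μM). After a PBS wash, they got 20 μM forskolin plus 50 μM genistein for 20 min. Iodide influx was read as YFP quenching after Cl-to-I replacement (137 mM), fitted exponentially. Runs were in triplicate; EC50/Vmax came from a 4-parameter logistic fit.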

Row | SMILES | Activity class from function studies (potentiator) (human ΔF508-CFTR [1]) | Activity class from function studies (corrector / dual) (human ΔF508-CFTR [2])
1 | Cc1cc(C)c2cc(C#N)c(NCCNC(=O)c3ccccc3)nc2c1 [CoPo 19, N-(2-((3-Cyano-5,7-dimethylquinolin-2-yl)amino)ethyl)benzamide] | potentiator-only activity | –
2 | COc1ccccc1C(=O)NCCCNc1nc2cc(C)cc(C)c2cc1C#N [CoPo 31, N-(3-(3-Cyano-5,7-dimethylquinolin-2-ylamino)propyl)-2-methoxybenzamide] | potentiator-only activity | –

Second part, the compound after the results:

Row | Activity class from function studies (potentiator) (human ΔF508-CFTR [1]) | Activity class from function studies (corrector / dual) (human ΔF508-CFTR [2]) | SMILES
3 | potentiator-only activity | – | Cc1cc(C)c2cc(C#N)c(NCCNC(=O)c3ccccn3)nc2c1 [CoPo 16, N-(2-((3-Cyano-5,7-dimethylquinolin-2-yl)amino)ethyl)picolinamide]
4 | – | corrector-only activity | Cc1cc(C)c2cc(C#N)c(NCCNC(=O)c3cnccn3)nc2c1 [CoPo 22, N-(2-((3-Cyano-5,7-dimethylquinolin-2-yl)amino)ethyl)pyrazine-2-carboxamide]
5 | potentiator-only activity | – | Cc1cc(C)c2cc(C#N)c(NCCCNC(=O)c3ccccn3)nc2c1 [CoPo 34, N-(3-(3-Cyano-5,7-dimethylquinolin-2-ylamino)propyl)picolinamide]
